High-throughput results from PubChem.
Sampled rows, rich in hits. Any-hit rate of the full collection: about 3.2%.
TRPN1 ag = zebrafish TRPN1 channel agonists, primary screen, cell-based, HEK293, calcium fluorescence | transient receptor potential cation channel N1 (TRPN1/NompC), Danio rerio | HEK293 zebrafish TRPN1-YFP, Fluo-8 calcium fluorescence; 100% = response to 87 µM carbachol | activation, % at 3 µM | actives 0.18% (n = 220,000);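 active means activation above its plate's cutoff, the mean activation of test wells on that plate plus 3 SD, cut at about 19% in these data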;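 further: 0% = DMSO alone and 100% = 87 µM carbachol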
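Material – zebrafish TRPN1-YFP in HEK293 cells · Doses – 3 µM single point · Schedule – dye 1 h 37 °C plus 30 min RT · Signal – Fluo-8 calcium fluorescence, excitation 470-495 nm, emission 515-575 nm · Read-out – % activation versus carbachol response · Control set – carbachol high, DMSO low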
GPR7 antagonist = GPR7 receptor antagonists, primary screen, cell-based, fluorescence, single concentration. actives 1.1% (n = 290,000). inhibition, % at 4.4 µM. Neuropeptides B/W receptor type 1 (Homo sapiens), P48145. GPR7-expressing cells, fluorescence antagonist assay; in the data active means inhibition above about 16%, passing the limit was not always enough;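 further: cells stimulated with the agonist NPW; 0% = agonist with vehicle and 100% = vehicle without agonist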
Target sequence (P48145 whole entry, looked up): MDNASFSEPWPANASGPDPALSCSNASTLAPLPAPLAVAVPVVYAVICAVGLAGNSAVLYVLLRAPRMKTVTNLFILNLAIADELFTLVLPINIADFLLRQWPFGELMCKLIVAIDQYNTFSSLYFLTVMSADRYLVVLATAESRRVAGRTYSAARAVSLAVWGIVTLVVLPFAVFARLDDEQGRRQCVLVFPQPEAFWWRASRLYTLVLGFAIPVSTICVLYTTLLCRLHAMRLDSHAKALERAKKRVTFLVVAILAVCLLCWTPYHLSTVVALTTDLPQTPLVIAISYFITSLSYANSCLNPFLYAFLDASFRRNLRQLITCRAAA
OX1R antag-1 = OX1R (HCRTR1) antagonists, primary screen, fluorescence, CHO/OX1R cells, Fluo-8 calcium, orexin A. Orexin/Hypocretin receptor type 1 (Homo sapiens), O43613. inhibition, % at 5 µM. Fluo-8 calcium fluorescence. actives 0.43% (n = 330,000). AID 434989, 2010;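 active means inhibition above its plate's threshold, mean inhibition of all tested compounds on the plate plus 3 SD, cut at about 37% in these data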;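 further: 0% = orexin A challenge wells and 100% = SB-334867-A antagonist wells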
CHO parental Ca = ATP-evoked calcium signal inhibitors, parental CHO, primary screen, counter-screen for OX1R antagonist project, cell-based, fluorescence, Fluo-8 calcium dye. AID 463079, 2010. inhibition, % at 5.6 µM. parental CHO-K1, ATP-induced calcium, Fluo-8 fluorescence. actives 0.63% (n = 330,000);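 active means inhibition above that plate's mean sample inhibition plus 3 SD, cut at about 26% in these data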;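 further: 0% = ATP-challenged DMSO wells and 100% = DMSO wells without ATP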
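Test system: untransfected parental CHO cell line. Compound: one dose, 5.6 µM nominal. Detection: intracellular calcium via Fluo-8 no-wash fluorescent dye. Measure: % inhibition. Benchmarks: ATP-challenged DMSO wells low, unchallenged DMSO wells high.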
TRPML3 agonist = human TRPML3 channel agonists, primary screen, cell-based, HEK293 TRPML3-YFP, Fluo-8 calcium fluorescence, 3 µM; Mucolipin-3 (Homo sapiens), Q8TDD5; 100% = the carbachol control signal; activation, % at 3 µM; actives 0.29% (n = 220,000); AID 1448, 2008;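 active means activation above its plate's cutoff, the mean activation of the plate's test wells plus 3 SD, cut at about 12% in these data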;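 further: 0% = DMSO only wells and 100% = carbachol wells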
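Test system: HEK293 cells stably carrying human TRPML3-YFP; Doses: single dose, 3 µM final nominal compound, 0.3% DMSO final; Schedule: dye loading 1 h 37 °C then 30 min ambient, 125 s read; Technique: Fluo-8 calcium fluorescence; Benchmarks: high control carbachol 87 µM, low control DMSO.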
OX1R antag-2 = antagonists of human orexin 1 receptor (OX1R). OX1R-expressing cells, FRET antagonist read-out. inhibition, % at 6.6 µM. actives 1.8% (n = 330,000); in the data active means inhibition mostly above about 38%, no sharp cut-off; inactive means mostly below about 40%;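 further: 0% = agonist challenge alone and 100% = reference antagonist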
OX1R Fluo8 conf = OX1R (HCRTR1) antagonists, confirmation, fluorescence, CHO/OX1R cells, Fluo-8 calcium, orexin A | shares compounds with OX1R antag-1 | orexin A calcium Fluo-8 fluorescence | inhibition, % at 5 µM | actives 38% (n = 1,100); in the data active means inhibition above about 29%;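 further: 0% = agonist challenge alone and 100% = reference antagonist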
CHO Ca triplic = ATP-evoked calcium inhibition in parental CHO, counter-screen for OX1R antagonist project, cell-based, fluorescence, CHO-K1, triplicate. shares compounds with OX1R antag-1. ATP-induced calcium, Fluo-8 fluorescence. inhibition, % at 5.6 µM. actives 9.3% (n = 1,100). AID 492965, 2010;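 active means inhibition above a per-plate limit, the mean inhibition of that plate's test compounds plus 3 SD, cut at about 25% in these data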;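 further: 0% = ATP challenge with DMSO and 100% = DMSO without ATP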
An asterisk follows results filed as active; x = no result shown.

SMILES | TRPN1 ag | GPR7 antagonist | OX1R antag-1 | CHO parental Ca | TRPML3 agonist | OX1R antag-2 | OX1R Fluo8 conf | CHO Ca triplic
C[C@@H]1CN([C@@H](C)CO)C(=O)c2cccc(NC(=O)Nc3ccc(F)cc3)c2O[C@@H]1CN(C)Cc1ccc(Oc2ccccc2)cc1 | x | x | 52* | 28 | x | 4 | 62* | 24
Cc1ccnc(NS(=O)(=O)c2cc([N+](=O)[O-])ccc2C)c1 | 0 | -3 | 30 | 0 | 1 | 48 | 7 | 17
CCOC(=O)CNC(=O)CSc1nc2c(C)cccc2cc1CC | -3 | 2 | -31 | -21 | -1 | -10 | x | x
COc1ccc(S(=O)(=O)n2nc(OC(=O)c3c(-c4ccccc4Cl)noc3C)cc2N)cc1 | 1 | 15 | 36 | 4 | 1 | 41 | -8 | -13
C=CCn1c(NCCc2ccccc2)nc2c1c(=O)n(C)c(=O)n2C | 6 | -2 | 31 | 12 | 2 | 16 | 10 | 13
COCCn1c(SCC(=O)N2CCCc3ccccc32)nc2c(c1=O)SC(C)C2 (stereo unspecified) | -1 | -8 | -29 | -18 | -1 | 20 | x | x
COc1cc(C2/C(=C(\O)c3ccc4c(c3)CC(C)O4)C(=O)C(=O)N2CCN2CCOCC2)cc(OC)c1OC (stereo unspecified) | x | -17 | -19 | -18 | x | 7 | x | x
COC(=O)c1ccc2c(c1)C(C)(C)C(/C=C/c1ccc(O)cc1)=[N+]2C | 7 | 10 | 31 | 14 | 5 | 25 | 66* | 52*
CCCCOc1ccc(S(=O)(=O)Nc2cc(OC)ccc2OC)cc1 | 1 | 10 | 51* | 17 | 0 | 15 | 3 | 5
COc1ccc(-c2ccc(SCC(=O)c3cccs3)nn2)cc1 | 2 | 1 | -17 | -16 | 2 | 50 | x | x
O=C(CCCOc1ccccc1)Nc1cccc([N+](=O)[O-])c1 | 0 | 7 | 40 | 12 | 0 | 31 | 7 | 0
CC(C)C(=O)N1CCN(c2ccc(NC(=O)COc3ccccc3[N+](=O)[O-])cc2)CC1 | 5 | -22 | 28 | 8 | 4 | 51 | 27 | 4
O=C(CSc1nnc(-c2ccncc2)o1)Nc1cc(Cl)ccc1C(=O)O | x | x | -7 | -6 | x | 3 | x | x
O=C(O)c1ccc(N2C(=O)CC(SC(=NCc3ccc4c(c3)OCO4)Nc3ccc(F)cc3)C2=O)cc1 (stereo unspecified) | 0 | 6 | 32 | 6 | 0 | 28 | 31* | -3
CSc1cccc(NC(=O)CN(c2cc(C)ccc2C)S(C)(=O)=O)c1 | -1 | -5 | 26 | 1 | -1 | 19 | 2 | -15
CCN(CC(=O)NCc1ccc(Cl)cc1)C(=O)C(C)Sc1ccccc1 (stereo unspecified) | x | -2 | -14 | -9 | x | 28 | x | x
O=C(O)CCCCCCCCCCP(=O)(c1ccccc1)c1ccccc1 | 2 | -16 | -13 | -10 | 1 | 15 | x | x
Cc1ccc(O)c(NC(=O)c2noc3c2CCc2ccccc2-3)c1 | 0 | -5 | 31 | -15 | 1 | 67 | 21 | 4
O=C(O)c1ccccc1C(=O)c1ccc(N2CCCC2)c([N+](=O)[O-])c1 | 3 | -10 | -25 | -1 | 1 | 21 | x | x
COc1ccc(NC(=O)C2CCCCN2S(=O)(=O)c2ccc(F)cc2)c(OC)c1 (stereo unspecified) | -1 | -8 | -5 | -22 | 0 | 16 | x | x
CN(CC(=O)Nc1ccc(Cl)c(C(F)(F)F)c1)CC(=O)NC1CCCCC1 | x | x | 38 | -5 | x | 11 | -22 | 0
Cc1cc(C)n(-c2nc(-c3cccc(Cl)c3)cs2)n1 | 0 | 7 | 41* | -26 | 0 | 47 | 6 | -17
